Here are results for two molecules from ChEMBL document CHEMBL4613270, “Structure-Activity Relationship Study Enables the Discovery of a Novel Berberine Analogue as the RXRα Activator to Inhibit Colon Cancer” (J Med Chem, 2020).

pIC50, pKd: −log10 of the molar value. Active and inactive are the calls of the source. No cut-off for these calls is given here.

For series [1], the target named is T1, Retinoic acid receptor RXR-alpha (Homo sapiens) (UniProt P19793).
T1 sequence (whole entry): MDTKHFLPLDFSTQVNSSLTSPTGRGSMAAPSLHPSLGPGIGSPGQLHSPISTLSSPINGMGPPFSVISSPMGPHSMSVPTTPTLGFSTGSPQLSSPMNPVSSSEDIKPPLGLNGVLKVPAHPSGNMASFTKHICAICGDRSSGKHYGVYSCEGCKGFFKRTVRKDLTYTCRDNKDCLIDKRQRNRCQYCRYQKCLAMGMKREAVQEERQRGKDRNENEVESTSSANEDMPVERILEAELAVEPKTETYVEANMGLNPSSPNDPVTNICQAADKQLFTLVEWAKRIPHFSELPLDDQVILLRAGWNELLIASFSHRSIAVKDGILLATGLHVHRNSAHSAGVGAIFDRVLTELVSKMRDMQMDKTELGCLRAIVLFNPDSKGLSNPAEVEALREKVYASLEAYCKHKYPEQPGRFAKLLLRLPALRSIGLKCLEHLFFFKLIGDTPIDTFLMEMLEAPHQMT
As to the kind of experiment: Activation of RXRalpha in human HCT116 cells assessed as induction of beta-catenin protein degradation at 30 to 60 uM incubated for 15 hrs by Western blot analysis. In kind it is cell-based. The note with it: HCT-116. (In western blotting, separated proteins are transferred to a membrane and probed.)

The nature of series [2]: Cmax in Sprague-Dawley rat at 100 mg/kg, ig measured after 0.083 to 36 hrs by LC-MS/MS analysis. The class given is ADME, organism-based. On the set-up: dose 100 mg/kg, route intragastric. The note with it: in vivo, po. An outline of the steps: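 SD rats (200 ± 20 g) randomized to three groups; single intragastric dose of 100 mg/kg or vehicle (0.5% CMC-Na). Tail-vein blood (0.5 mL) drawn at 0.083, 0.25, 0.5, 1, 2, 4, 8, 12, 24 and 36 h. Plasma separated by centrifugation at 2000 rpm for 10 min, frozen at -80 °C, then quantified by LC-MS/MS.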

Series [3] has as its system HCT-116. As to the kind of experiment: Inhibition of cell proliferation of human HCT116 cells incubated for 15 hrs by MTT assay. The note with it: HCT-116, 15 h. In kind it is functional, cell-based. In outline:
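Cells plated at 1×10⁴ per well, incubated overnight at 37 °C, then exposed to a concentration series for 15 h. MTT (5 mg/mL stock) added for 4 h at 37 °C. Formazan dissolved in DMSO and absorbance read at 570 nm. IC50 derived from the dose-response curve.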
Background: Tetrazolium dyes change colour on reduction, which living cells bring about.

Series [4] has as its target T1, Retinoic acid receptor RXR-alpha (Homo sapiens). As to the kind of experiment: Activation of RXRalpha in human KM12C cells assessed as increase in p21 (WAF1/CIP1) protein expression at 25 to 50 uM incubated for 15 hrs by Western blot analysis. The class given is cell-based.
For series [5] the target is unchanged. Nature of the series: Activation of RXRalpha in human SW620 cells assessed as reduction in Cdc2 protein expression at 40 to 80 uM incubated for 15 hrs by Western blot analysis. In kind it is cell-based. As to conditions: SW-620.
The target is the same in series [6]. As to the kind of experiment: In-vivo activation of RXRalpha in BALB/c mouse xenografted with human KM12C cells assessed as reduction in c-Myc protein expression at 100 mg/kg, ig dosed daily for 15 days by immunohistochemistry analysis. The class given is functional, organism-based. An outline of the steps:
(§1)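 KM12C cells (1×10^6 per mouse in 100 μL HBSS) injected subcutaneously into both flanks of nude mice; after seven days, randomized to three groups, dosed intragastrically once daily for 15 days with vehicle (CMC-Na) or 100 mg/kg compound; mice euthanized and tumors removed for analysis.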

For series [7] the target is unchanged. As to the kind of experiment: Activation of RXRalpha in human HCT116 cells assessed as reduction in c-Myc protein expression at 30 to 60 uM incubated for 15 hrs by Western blot analysis. In kind it is cell-based. The note with it: HCT-116.
The subject of series [8] is KM12C. Nature of the series: Antitumor activity against human KM12C cells xenografted in BALB/c mouse assessed as inhibition of tumor growth at 100 mg/kg, ig dosed daily for 15 days relative to control. The class given is functional. As to conditions: po, 360 h, read-out: TGI. An outline of the steps:
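Nude mice received subcutaneous injections of KM12C cells (1×10⁶ in 100 μL HBSS) into both flanks. After seven days, tumour-bearing mice (80–200 mm³) were randomized into three groups. Daily intragastric dosing at 100 mg/kg, or CMC-Na vehicle, for 15 days. Tumours then excised and weighed; inhibition rate calculated versus vehicle.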

Series [9] is described as follows: Toxicity in BALB/c mouse xenografted with human KM12C cells assessed as effect on biochemical parameter by measuring calcium level at 100 mg/kg, ig dosed daily for 15 days by automatic chemistry analyzer based analysis (reference value: 2.27 +/- 0.059 mmol/L). As to conditions: in vivo, po, 360 h. The class given is organism-based.
The target of series [10] is T2, Retinoic acid receptor RXR-alpha (Homo sapiens, UniProt P19793).
T2 sequence (P19793 whole entry): T1 sequence (whole entry)
As to the kind of experiment: Binding affinity to His-tagged RXRalpha LBD (unknown origin) expressed in Escherichia coli strain BL21 (DE3) by fluorescence quenching analysis. In outline:
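His-RXRα-LBD expressed from pET15b in E. coli BL21(DE3), induced with 0.1 mM IPTG at 16 °C for 16 h, purified on Ni-NTA. Protein held at 1 μM in PBS pH 7.4 and titrated with ligand (2–30 μM). Excitation 280 nm, emission scanned 290–600 nm, DMSO blank subtracted, each spectrum measured three times. Apparent Kd taken from the titration curve.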

The target in series [11] is T1, Retinoic acid receptor RXR-alpha (Homo sapiens). As to the kind of experiment: Activation of RXRalpha in human KM12C cells assessed as reduction in c-Myc protein expression at 25 to 50 uM incubated for 15 hrs by Western blot analysis. The class given is cell-based.
Series [12] shares this target. Nature of the series: Activation of RXRalpha in human SW620 cells assessed as reduction in c-Myc mRNA expression at 40 to 80 uM incubated for 15 hrs by real-time PCR analysis. As to conditions: SW-620. In kind it is cell-based. (In general: Quantitative PCR measures a nucleic acid by following its amplification.)
Series [13] has the same target. Nature of the series: Activation of RXRalpha in human HCT116 cells assessed as […] crease in p21 (WAF1/CIP1) mRNA expression at 30 to 60 uM incubated for 15 hrs by real-time PCR analysis. The class given is cell-based. The note with it: HCT-116.
Series [14] has the same target. As to the kind of experiment: Activation of RXRalpha in human SW620 cells assessed as inhibition of Wnt/beta-catenin-dependent transcriptional activity at 40 to 80 uM incubated for 15 hrs by TOP/FOP luciferase assay. The class given is cell-based. As to conditions: SW-620. An outline of the steps: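 TOP/FOP reporter: cells co-transfected by lipofection with pRL-TK plus TOPflash or FOPflash; compound added 20 h after transfection for 15 h; passive lysis at 4 °C, 1 h; firefly and Renilla luciferase measured by dual-luciferase assay.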

For series [15] the target is unchanged. Nature of the series: Activation of RXRalpha in human SW620 cells assessed as increase in p21 (WAF1/CIP1) protein expression at 40 to 80 uM incubated for 15 hrs by Western blot analysis. In kind it is cell-based. The note with it: SW-620.
Series [16] shares this target. As to the kind of experiment: Activation of RXRalpha in human KM12C cells assessed as reduction in Cdc2 mRNA expression at 25 to 50 uM incubated for 15 hrs by real-time PCR analysis. In kind it is cell-based.
For series [17] the target is unchanged. Nature of the series: In-vivo activation of RXRalpha in BALB/c mouse xenografted with human KM12C cells assessed as reduction in Cdc2 protein expression at 100 mg/kg, ig dosed daily for 15 days by immunohistochemistry analysis. The class given is functional, organism-based. An outline of the steps:
as §1

The Cmax is the maximum level reached in the sampled fluid or tissue. Usually pIC50 stands for the IC50 on a negative log10 scale, so that one unit is a factor of ten. The low end stands for a high IC50, the high end for a low IC50. Usually pKd stands for −log10 of the Kd, conventionally taken in molar units. Turning to `COc1ccc2c(c1)CC[n+]1cc3c(OC)cccc3cc1-2.[Cl-]`, the outcome in [1], in [4], in series [5], in series [6], in [7] and in [11] was Active. Further, the result in series [12], in series [13], in series [14], in [15], in [16] and in series [17] was Active. Besides, in series [2] (Sprague-Dawley, read-out: Cmax), the Cmax amounted to 0.486 µg/mL. Besides, in series [3], the negative logarithm of the IC50 (pIC50) was 4.57. The inhibition in vivo at 100 mg/kg in series [8] is 69.1%. Also, in [9], the Activity is on record as 2.23 mmol/L. Also, the negative logarithm of the Kd (pKd) in [10] was 4.72.

Consider `COc1ccc2cc3[n+](cc2c1OC)CCc1cc2c(cc1-3)OCO2.[Cl-]` [BERBERINE CHLORIDE], for which the result in [1], in series [4], in series [5], in series [6], in [7] and in series [11] was Active. The outcome in [12], in series [13], in [14], in series [15], in series [16] and in series [17] was Active. For the same molecule, the maximum concentration (Cmax) in series [2] stood at 0.002893 µg/mL. Also, the pIC50 in series [3] is 4.08. The inhibition in vivo at 100 mg/kg in series [8] was 33.6%. Further, in [9], the Activity was found to be 2.13 mmol/L. This molecule also showed a negative-log Kd (pKd) in [10] of 4.61.
